Data on one compound can be found in ChEMBL document CHEMBL1800054, “Thiazolides as novel antiviral agents. 1. Inhibition of hepatitis B virus replication” (J Med Chem, 2011).

A short description of data set [1]: Cytotoxicity against human HepG2(2.2.15) cells after 24 hrs by neutral red dye uptake assay. As to conditions: HepG2(2.2.15) cells. Type of data set: cell-based. In a few lines: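 Confluent chronically HBV-producing 2.2.15 cultures given nine consecutive daily doses of compound; neutral red dye uptake read 24 hr after the last dose.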
For data set [2], the system named is Hepatitis B virus. Briefly: Antiviral activity against Hepatitis B virus infected in human HepG2(2.2.15) cells assessed as decrease in intracellular viral DNA measured 24 hrs after last dose. Type of data set: functional, organism-based. As to conditions: HepG2 2.2.15, 24 h. The gist of the method:
(§1)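 Confluent 2.2.15 cells (HepG2 line chronically producing HBV) in 96-well culture; nine consecutive daily doses of compound. HBV DNA (extracellular virion or intracellular replication intermediates) quantified by blot hybridization 24 hr after the last dose. Cytotoxicity measured by neutral red uptake 24 hr after the last dose.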

Data set [3] relates to Plasma. Briefly: Protein binding in human plasma. Type of data set: ADME, cell-free.
The subject of data set [4] is Plasma. The experiment in a line: Metabolic stability in human plasma assessed as plasma esterase-induced compound deacetylation. Type of data set: ADME, cell-free.
Data set [5] relates to Hepatitis B virus. Briefly: Antiviral activity against Hepatitis B virus infected in human HepG2(2.2.15) cells assessed as decrease in extracellular viral DNA measured 24 hrs after last dose. Format: functional, organism-based. Particulars: HepG2 2.2.15, 24 h. The gist of the method:
as §1

The CC50 is the concentration that lowers cell viability or growth by half. Low values mean greater toxicity to the cells, high ones lower toxicity to the cells. Broadly, the EC50 is the concentration at which the effect is half-maximal. As to `CC(=O)Oc1ccccc1C(=O)Nc1ncc([N+](=O)[O-])s1` [NITAZOXANIDE], the half-maximal cytotoxic concentration (CC50) at 24 h in data set [1] is greater than 100000 nM. Besides, the EC50 with Hepatitis B virus [2] is 590 nM; in the data set with Hepatitis B virus [5] it was 120 nM. This compound also yielded a PPB with Plasma [3] greater than 95%. In addition, in the data set on Plasma [4], the t1/2 came out at 6 min.
